{
  "source": "paper PMC10407542",
  "about": "(The Innovation, 2023)",
  "key": {"[1]": {"test_system": "S.aureus infected skin wound", "assay": "In vivo anti-infection study, S.aureus infected full-thickness wound model", "design": "species or system rat", "settings": "SD rats, early stages, n = 5", "outline": "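Rats bearing S. aureus-infected skin wounds were given PBS (control) or test compound. Wound beds were inspected visually for yellow pus in the early stages. Infection was confirmed by agar plate counts of tissue exudate from wound sites on day 3. Wound healing and wound size were followed over time. Mean ± SD, n = 5.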"}, "[2]": {"test_system": "S. aureus biofilm", "assay": "Activity against mature S. aureus biofilm", "format": "cell-based, Staphylococcus aureus", "settings": "treatment for 8 h"}},
  "data": [
    {"substance": "N3-Arg-Trp-Arg-Trp-Arg-Trp-NH2 [AMP]", "values": [
      {"measurement": "pyogenic infection (yellow pus) on the infected wound bed", "setting": "[1]", "value": "not observed"},
      {"measurement": "minimum eradication biofilm concentration", "setting": "[2]", "value": "1,280 μmol L^−1"}
    ]}
  ]
}
